Results reported in ChEMBL document CHEMBL2331236, “Synthesis and biological evaluation of 1-(2-hydroxy-3-phenyloxypropyl)piperazine derivatives as T-type calcium channel blockers” (Bioorg Med Chem Lett, 2013).

Assays:
[1] = target: T1, Voltage-dependent T-type calcium channel subunit alpha-1G (Homo sapiens, UniProt O43497); assay: Inhibition of alpha-1G calcium channel in human HEK293 cells at 10 uM by FDSS6000 fluorescence-based assay
HEK293 = assay: Selectivity ratio of IC50 for human ERG to IC50 for alpha-1G calcium channel in human HEK293 cells; assay type: cell-based
[2] = target: Voltage-gated inwardly rectifying potassium channel KCNH2 (Homo sapiens, UniProt Q12809); assay: Inhibition of human ERG
[3] = target: T1, Voltage-dependent T-type calcium channel subunit alpha-1G; assay: Inhibition of alpha-1G calcium channel in human HEK293 cells by whole-cell patch-clamp method; assay type: cell-based
Outline: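 Whole-cell recordings used α1G T-type channels. Pipette solution (mM): 130 KCl, 11 EGTA, 5 Mg-ATP, 10 HEPES, pH 7.4. Bath (mM): 140 NaCl, 2 CaCl2, 10 HEPES, 10 glucose, pH 7.4. Currents were evoked every 15 s by a 50 ms step from −100 to −30 mV. IC50 for peak-current inhibition came from dose-response curve fitting of raw data.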

[4] = Tmax in ICR mouse brain at 10 mg/kg, po; assay type: ADME, organism-based; parameters: dose 10 mg/kg, route oral
Outline: (§1)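 ICR mice were dosed orally at 10 mg/kg, with n = 3 per time point. Plasma and brain concentrations were followed over time. Cmax, Tmax, AUClast, AUC0-∞ and terminal half-life were taken from the concentration–time profiles, and values are means.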

[5] = Cmax in ICR mouse brain at 10 mg/kg, po; assay type: ADME, organism-based; parameters: dose 10 mg/kg, route oral
Outline: as §1

[6] = (§2) AUClast in ICR mouse brain at 10 mg/kg, po; assay type: ADME, organism-based; parameters: time 0 - last, dose 10 mg/kg, route oral; conditions: ICR, brain
Outline: as §1

[7] = Terminal half life in ICR mouse brain at 10 mg/kg, po; assay type: ADME, organism-based; parameters: dose 10 mg/kg, route oral; conditions: read-out: beta t1/2
Outline: as §1

Brain [8] = assay: AUC (0 to infinity) in ICR mouse brain at 10 mg/kg, po; assay type: ADME, organism-based; parameters: dose 10 mg/kg, route oral, time infinity; conditions: in vivo
Outline: as §1

[9] = Oral bioavailability in ICR mouse at 10 mg/kg; assay type: ADME, organism-based; conditions: in vivo
[10] = Ratio of AUC in brain to AUC in plasma of ICR mouse at 10 mg/kg, po; assay type: ADME, organism-based; parameters: dose 10 mg/kg, route oral
Outline: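 ICR mice dosed orally at 10 mg/kg; plasma and brain sampled over time (n = 3 per time point). AUC (taken as dose/clearance) computed for each matrix from mean concentration–time profiles; brain-to-plasma ratio reported as AUCbrain/AUCplasma […], from mean values.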

[11] = Tmax in ICR mouse plasma at 10 mg/kg, po; assay type: ADME, organism-based; parameters: dose 10 mg/kg, route oral
Outline: as §1

[12] = Terminal half life in ICR mouse plasma at 10 mg/kg, po; assay type: ADME, organism-based; parameters: dose 10 mg/kg, route oral; conditions: read-out: beta t1/2
Outline: as §1

[13] = Cmax in ICR mouse plasma at 10 mg/kg, po; assay type: ADME, organism-based; parameters: dose 10 mg/kg, route oral
Outline: as §1

[14] = AUClast in ICR mouse plasma at 10 mg/kg, po; assay type: ADME, organism-based; parameters: time 0 - last, dose 10 mg/kg, route oral
Outline: as §1

[15] = AUC (0 to infinity) in ICR mouse plasma at 10 mg/kg, po; assay type: ADME, organism-based; parameters: time infinity, dose 10 mg/kg, route oral
Outline: as §1

Brain [16] = assay: as §2; assay type: ADME, organism-based; parameters: time 0 - last, dose 10 mg/kg, route oral; conditions: in vivo
Outline: as §1

T1 sequence (O43497 whole entry): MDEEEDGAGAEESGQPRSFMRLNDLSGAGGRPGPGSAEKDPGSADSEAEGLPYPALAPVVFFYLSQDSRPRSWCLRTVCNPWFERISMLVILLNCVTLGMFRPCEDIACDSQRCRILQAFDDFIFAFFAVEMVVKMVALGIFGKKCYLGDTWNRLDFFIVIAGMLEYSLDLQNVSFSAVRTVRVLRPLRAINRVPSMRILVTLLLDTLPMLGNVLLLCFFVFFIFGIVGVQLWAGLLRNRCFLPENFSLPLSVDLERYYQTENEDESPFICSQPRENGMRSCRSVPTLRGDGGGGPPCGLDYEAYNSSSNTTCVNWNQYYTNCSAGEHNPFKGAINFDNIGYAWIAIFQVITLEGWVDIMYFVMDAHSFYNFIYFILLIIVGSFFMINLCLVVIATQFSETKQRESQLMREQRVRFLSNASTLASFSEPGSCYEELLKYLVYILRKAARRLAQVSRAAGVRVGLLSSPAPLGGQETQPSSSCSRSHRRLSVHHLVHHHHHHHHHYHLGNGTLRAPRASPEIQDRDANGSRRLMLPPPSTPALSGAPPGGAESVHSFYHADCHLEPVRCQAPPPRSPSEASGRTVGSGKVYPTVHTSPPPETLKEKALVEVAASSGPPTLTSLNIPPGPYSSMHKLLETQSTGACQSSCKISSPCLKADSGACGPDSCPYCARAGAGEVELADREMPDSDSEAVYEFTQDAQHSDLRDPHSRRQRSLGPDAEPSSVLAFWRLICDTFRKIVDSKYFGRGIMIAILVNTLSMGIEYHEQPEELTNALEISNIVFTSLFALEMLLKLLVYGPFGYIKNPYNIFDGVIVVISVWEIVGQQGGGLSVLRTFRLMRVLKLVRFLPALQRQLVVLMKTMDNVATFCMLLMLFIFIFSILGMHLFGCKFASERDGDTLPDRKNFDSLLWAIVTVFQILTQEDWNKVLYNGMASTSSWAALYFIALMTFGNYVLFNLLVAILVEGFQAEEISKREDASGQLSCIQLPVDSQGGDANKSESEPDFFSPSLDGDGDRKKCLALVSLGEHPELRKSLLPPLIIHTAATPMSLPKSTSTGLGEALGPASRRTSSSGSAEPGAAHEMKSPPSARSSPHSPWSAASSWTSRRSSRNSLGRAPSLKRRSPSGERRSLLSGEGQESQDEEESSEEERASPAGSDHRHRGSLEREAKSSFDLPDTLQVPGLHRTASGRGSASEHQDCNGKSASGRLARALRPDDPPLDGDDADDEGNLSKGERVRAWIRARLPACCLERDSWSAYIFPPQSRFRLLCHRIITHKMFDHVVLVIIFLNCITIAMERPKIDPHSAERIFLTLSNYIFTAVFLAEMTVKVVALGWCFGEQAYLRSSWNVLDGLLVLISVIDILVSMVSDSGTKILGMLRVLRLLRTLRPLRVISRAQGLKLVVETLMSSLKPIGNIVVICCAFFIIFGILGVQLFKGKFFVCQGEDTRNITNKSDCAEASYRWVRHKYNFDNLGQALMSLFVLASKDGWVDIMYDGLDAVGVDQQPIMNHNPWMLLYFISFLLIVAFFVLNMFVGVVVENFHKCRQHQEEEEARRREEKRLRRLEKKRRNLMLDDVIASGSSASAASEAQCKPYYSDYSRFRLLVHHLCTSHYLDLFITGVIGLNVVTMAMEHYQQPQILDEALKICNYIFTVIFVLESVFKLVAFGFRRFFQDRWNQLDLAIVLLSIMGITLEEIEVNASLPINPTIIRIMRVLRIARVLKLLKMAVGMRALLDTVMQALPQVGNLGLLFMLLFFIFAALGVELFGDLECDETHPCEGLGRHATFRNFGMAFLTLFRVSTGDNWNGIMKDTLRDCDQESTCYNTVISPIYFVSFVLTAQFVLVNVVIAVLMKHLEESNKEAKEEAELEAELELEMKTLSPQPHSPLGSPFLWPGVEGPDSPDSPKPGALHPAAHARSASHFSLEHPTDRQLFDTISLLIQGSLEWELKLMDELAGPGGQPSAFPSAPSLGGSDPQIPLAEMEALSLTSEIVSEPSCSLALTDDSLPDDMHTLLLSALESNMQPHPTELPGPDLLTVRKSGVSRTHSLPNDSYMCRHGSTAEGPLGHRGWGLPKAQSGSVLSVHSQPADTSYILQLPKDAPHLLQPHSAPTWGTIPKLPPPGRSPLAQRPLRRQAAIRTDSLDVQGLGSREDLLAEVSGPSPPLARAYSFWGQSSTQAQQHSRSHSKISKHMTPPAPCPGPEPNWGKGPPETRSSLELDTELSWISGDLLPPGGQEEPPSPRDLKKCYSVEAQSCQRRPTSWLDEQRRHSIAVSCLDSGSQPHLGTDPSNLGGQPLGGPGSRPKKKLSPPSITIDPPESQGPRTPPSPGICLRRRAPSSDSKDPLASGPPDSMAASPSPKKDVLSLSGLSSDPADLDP
Voltage-gated inwardly rectifying potassium channel KCNH2, sequence (Q12809 whole entry): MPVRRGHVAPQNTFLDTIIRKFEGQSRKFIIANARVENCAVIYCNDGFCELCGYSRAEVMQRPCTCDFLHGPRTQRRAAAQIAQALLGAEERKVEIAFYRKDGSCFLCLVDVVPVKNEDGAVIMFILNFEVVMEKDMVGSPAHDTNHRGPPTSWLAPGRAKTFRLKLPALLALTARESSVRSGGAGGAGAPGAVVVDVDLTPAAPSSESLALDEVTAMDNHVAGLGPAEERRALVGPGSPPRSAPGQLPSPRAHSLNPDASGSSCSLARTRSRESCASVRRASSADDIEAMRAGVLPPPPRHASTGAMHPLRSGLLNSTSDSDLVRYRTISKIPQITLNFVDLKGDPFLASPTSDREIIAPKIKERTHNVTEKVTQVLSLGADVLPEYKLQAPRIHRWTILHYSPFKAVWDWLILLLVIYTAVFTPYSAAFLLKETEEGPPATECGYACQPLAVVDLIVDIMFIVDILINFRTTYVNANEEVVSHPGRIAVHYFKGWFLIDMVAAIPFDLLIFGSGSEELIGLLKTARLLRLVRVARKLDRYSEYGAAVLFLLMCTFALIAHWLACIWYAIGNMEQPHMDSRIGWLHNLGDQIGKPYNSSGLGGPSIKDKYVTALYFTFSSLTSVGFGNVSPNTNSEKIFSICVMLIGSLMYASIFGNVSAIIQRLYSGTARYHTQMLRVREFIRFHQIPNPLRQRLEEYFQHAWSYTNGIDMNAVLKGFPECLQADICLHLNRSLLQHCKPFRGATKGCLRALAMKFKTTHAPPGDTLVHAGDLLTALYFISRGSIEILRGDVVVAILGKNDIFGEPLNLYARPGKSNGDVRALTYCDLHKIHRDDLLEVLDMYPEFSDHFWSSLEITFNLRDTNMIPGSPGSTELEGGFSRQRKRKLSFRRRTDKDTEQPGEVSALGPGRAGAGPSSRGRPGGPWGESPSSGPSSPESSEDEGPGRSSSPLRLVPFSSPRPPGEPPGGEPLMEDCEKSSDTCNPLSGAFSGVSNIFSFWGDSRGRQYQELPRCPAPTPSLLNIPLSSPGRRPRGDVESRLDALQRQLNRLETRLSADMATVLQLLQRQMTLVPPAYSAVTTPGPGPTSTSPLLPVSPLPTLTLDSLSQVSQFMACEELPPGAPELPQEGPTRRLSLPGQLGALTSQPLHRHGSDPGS

SMILES: O[C@H](COc1ccc(Cl)cc1)CN1CCN(c2ccc(F)cc2)CC1
- inhibition [1]: 28.3%

SMILES: COc1ccccc1N1CCN(C[C@@H](O)COc2ccc(C(F)(F)F)cc2)CC1
- Ratio IC50 (HEK293): 2.21
- IC50 [2]: 3950 nM
- IC50 [3]: 1790 nM
- inhibition [1]: 56.2%

SMILES: O[C@H](COc1ccc(C(F)(F)F)cc1)CN1CCN(Cc2ccc(Cl)c(Cl)c2)CC1
- inhibition [1]: 45.6%

SMILES: COc1cccc(N2CCN(C[C@H](O)COc3ccc(Cl)cc3)CC2)c1
- inhibition [1]: 46%

SMILES: COc1cccc(N2CCN(C[C@@H](O)COc3ccc(C(F)(F)F)cc3)CC2)c1
- inhibition [1]: 43.9%

SMILES: O[C@H](COc1ccc(C(F)(F)F)cc1)CN1CCN(Cc2ccccc2F)CC1
- inhibition [1]: 48.6%

SMILES: COc1cccc(N2CCN(C[C@H](O)COc3ccc(F)cc3)CC2)c1
- inhibition [1]: 44.5%

SMILES: O[C@H](COc1ccc(Cl)cc1)CN1CCN(Cc2cccc(Cl)c2)CC1
- inhibition [1]: 52.2%

SMILES: O[C@@H](COc1ccc(F)cc1)CN1CCN(Cc2ccccc2F)CC1
- inhibition [1]: 23.8%

SMILES: O[C@H](COc1ccc(F)cc1)CN1CCN(c2ccc(F)cc2)CC1
- inhibition [1]: 50%

SMILES: O[C@@H](COc1ccc(Cl)cc1)CN1CCN(Cc2ccc(Cl)cc2)CC1
- inhibition [1]: 42.1%

SMILES: O[C@@H](COc1ccc(C(F)(F)F)cc1)CN1CCN(c2ccc(F)cc2)CC1
- inhibition [1]: 53.7%

SMILES: O[C@H](COc1ccc(Cl)cc1)CN1CCN(Cc2c(F)cccc2Cl)CC1
- Ratio IC50 (HEK293): 1.46
- IC50 [2]: 2070 nM
- IC50 [3]: 1420 nM
- inhibition [1]: 54.4%

SMILES: COc1cccc(N2CCN(C[C@H](O)COc3ccc(C(F)(F)F)cc3)CC2)c1
- Tmax [4]: 15 min
- Cmax [5]: 4660 ng/mL
- AUC(0-t) [6]: 8290 ng·h/mL
- half-life [7]: 474 min
- AUC (Brain [8]): 686.6 µg·min/g
- bioavailability [9]: 67.2%
- Kp [10]: 3.46
- Tmax [11]: 15 min
- half-life [12]: 102 min
- Cmax [13]: 1570 ng/mL
- AUC(0-t) [14]: 3140 ng·h/mL
- AUC(0-inf) [15]: 3300 ng·h/mL
- Ratio IC50 (HEK293): 8.5
- IC50 [2]: 4080 nM
- IC50 [3]: 480 nM
- inhibition [1]: 68.5%

SMILES: O[C@@H](COc1ccc(F)cc1)CN1CCN(Cc2c(F)cccc2Cl)CC1
- IC50 [3]: 12300 nM
- inhibition [1]: 56.5%

SMILES: O[C@@H](COc1ccc(C(F)(F)F)cc1)CN1CCN(Cc2cccc(Cl)c2)CC1
- inhibition [1]: 43.1%

SMILES: O[C@@H](COc1ccc(F)cc1)CN1CCN(Cc2ccc(Cl)cc2)CC1
- inhibition [1]: 50.1%

SMILES: O[C@H](COc1ccc(F)cc1)CN1CCN(Cc2ccc(Cl)c(Cl)c2)CC1
- Ratio IC50 (HEK293): 1.26
- IC50 [2]: 290 nM
- IC50 [3]: 230 nM
- inhibition [1]: 64.2%

SMILES: O[C@@H](COc1ccc(Cl)cc1)CN1CCN(c2ccccc2F)CC1
- inhibition [1]: 46.9%

SMILES: O[C@@H](COc1ccc(F)cc1)CN1CCN(Cc2cccc(Cl)c2)CC1
- IC50 [3]: 2100 nM
- inhibition [1]: 61.1%

SMILES: O[C@@H](COc1ccc(Cl)cc1)CN1CCN(Cc2ccccc2F)CC1
- inhibition [1]: 35.8%

SMILES: O[C@@H](COc1ccc(Cl)cc1)CN1CCN(c2ccc(F)cc2)CC1
- inhibition [1]: 39.7%

SMILES: O[C@H](COc1ccc(C(F)(F)F)cc1)CN1CCN(c2ccccc2F)CC1
- inhibition [1]: 48.9%

SMILES: O[C@@H](COc1ccc(C(F)(F)F)cc1)CN1CCN(Cc2ccccc2F)CC1
- inhibition [1]: 45.5%

SMILES: O[C@H](COc1ccc(C(F)(F)F)cc1)CN1CCN(Cc2cccc(Cl)c2)CC1
- inhibition [1]: 43.4%

SMILES: O[C@H](COc1ccc(Cl)cc1)CN1CCN(Cc2ccccc2F)CC1
- inhibition [1]: 41.5%

SMILES: O[C@@H](COc1ccc(Cl)cc1)CN1CCN(Cc2c(F)cccc2Cl)CC1
- inhibition [1]: 40.9%

SMILES: O[C@@H](COc1ccc(Cl)cc1)CN1CCN(Cc2ccc(Cl)c(Cl)c2)CC1
- inhibition [1]: 48.6%

SMILES: O[C@H](COc1ccc(C(F)(F)F)cc1)CN1CCN(c2ccc(F)cc2)CC1
- IC50 [3]: 15500 nM
- inhibition [1]: 59.2%

SMILES: O[C@@H](COc1ccc(F)cc1)CN1CCN(c2ccccc2F)CC1
- inhibition [1]: 51.1%

SMILES: O[C@H](COc1ccc(F)cc1)CN1CCN(Cc2ccccc2F)CC1
- inhibition [1]: 20.3%

SMILES: COc1ccccc1N1CCN(C[C@H](O)COc2ccc(Cl)cc2)CC1
- inhibition [1]: 48.8%

SMILES: COc1cccc(N2CCN(C[C@@H](O)COc3ccc(F)cc3)CC2)c1
- IC50 [3]: 12000 nM
- inhibition [1]: 61.3%

SMILES: O[C@H](COc1ccc(F)cc1)CN1CCN(Cc2c(F)cccc2Cl)CC1
- IC50 [3]: 11400 nM
- inhibition [1]: 62.1%

SMILES: COc1ccccc1N1CCN(C[C@H](O)COc2ccc(F)cc2)CC1
- inhibition [1]: 41%

SMILES: O[C@H](COc1ccc(Cl)cc1)CN1CCN(Cc2ccc(Cl)c(Cl)c2)CC1
- inhibition [1]: 41.2%

SMILES: O[C@H](COc1ccc(Cl)cc1)CN1CCN(c2ccccc2F)CC1
- inhibition [1]: 35.9%

SMILES: O[C@@H](COc1ccc(F)cc1)CN1CCN(c2ccc(F)cc2)CC1
- inhibition [1]: 47.5%

SMILES: O[C@@H](COc1ccc(C(F)(F)F)cc1)CN1CCN(Cc2ccc(Cl)c(Cl)c2)CC1
- Ratio IC50 (HEK293): 7.24
- IC50 [2]: 9200 nM
- IC50 [3]: 1270 nM
- inhibition [1]: 38.8%

SMILES: COc1ccccc1N1CCN(C[C@@H](O)COc2ccc(Cl)cc2)CC1
- inhibition [1]: 47.4%

SMILES: O[C@@H](COc1ccc(C(F)(F)F)cc1)CN1CCN(Cc2c(F)cccc2Cl)CC1
- inhibition [1]: 44.6%

SMILES: O[C@@H](COc1ccc(C(F)(F)F)cc1)CN1CCN(Cc2ccc(Cl)cc2)CC1
- inhibition [1]: 61.5%

SMILES: COc1cccc(N2CCN(C[C@@H](O)COc3ccc(Cl)cc3)CC2)c1
- inhibition [1]: 44.6%

SMILES: O[C@@H](COc1ccc(F)cc1)CN1CCN(Cc2ccc(Cl)c(Cl)c2)CC1
- Ratio IC50 (HEK293): 8.7
- IC50 [2]: 870 nM
- IC50 [3]: 100 nM
- inhibition [1]: 69.5%

SMILES: O[C@H](COc1ccc(F)cc1)CN1CCN(c2ccccc2F)CC1
- inhibition [1]: 42%

SMILES: O[C@H](COc1ccc(C(F)(F)F)cc1)CN1CCN(Cc2ccc(Cl)cc2)CC1
- IC50 [3]: 4230 nM
- inhibition [1]: 56.6%

SMILES: O[C@H](COc1ccc(F)cc1)CN1CCN(Cc2cccc(Cl)c2)CC1
- IC50 [3]: 2580 nM
- inhibition [1]: 65.8%

SMILES: O[C@@H](COc1ccc(Cl)cc1)CN1CCN(Cc2cccc(Cl)c2)CC1
- inhibition [1]: 46%

SMILES: O[C@H](COc1ccc(Cl)cc1)CN1CCN(Cc2ccc(Cl)cc2)CC1
- IC50 [3]: 1080 nM
- inhibition [1]: 56.5%

SMILES: O[C@H](COc1ccc(C(F)(F)F)cc1)CN1CCN(Cc2c(F)cccc2Cl)CC1
- Tmax [4]: 30 min
- Cmax [5]: 870 ng/mL
- AUClast (Brain [16]): 119.1 µg·min/g
- half-life [7]: 186 min
- bioavailability [9]: 9.94%
- Kp [10]: 7.63
- Tmax [11]: 15 min
- half-life [12]: 56.5 min
- Cmax [13]: 197 ng/mL
- AUC(0-t) [14]: 260 ng·h/mL
- AUC(0-inf) [15]: 276 ng·h/mL
- Ratio IC50 (HEK293): 18.4
- IC50 [2]: 14000 nM
- IC50 [3]: 760 nM
- inhibition [1]: 55.1%

SMILES: COc1ccccc1N1CCN(C[C@@H](O)COc2ccc(F)cc2)CC1
- inhibition [1]: 50.7%

SMILES: O[C@@H](COc1ccc(C(F)(F)F)cc1)CN1CCN(c2ccccc2F)CC1
- inhibition [1]: 50.2%

SMILES: COc1ccccc1N1CCN(C[C@H](O)COc2ccc(C(F)(F)F)cc2)CC1
- inhibition [1]: 50.8%

SMILES: O[C@H](COc1ccc(F)cc1)CN1CCN(Cc2ccc(Cl)cc2)CC1
- Ratio IC50 (HEK293): 0.87
- IC50 [2]: 1350 nM
- IC50 [3]: 1560 nM
- inhibition [1]: 65.8%
